Experimental data as given in ChEMBL document CHEMBL1275591, “Cellular pharmacodynamics of the novel biaryloxazolidinone radezolid: studies with infected phagocytic and nonphagocytic cells, using Staphylococcus aureus, Staphylococcus epidermidis, Listeria monocytogenes, and Legionella pneumophila” (Antimicrob Agents Chemother, 2010).
Values after ≈ are worked out from the molar mass of the structure shown.

Legend:
Staphylococcus aureus [1] = test: Antimicrobial activity against linezolid-susceptible Staphylococcus aureus SA238 after 24 hrs; assay type: functional, organism-based; settings: SA238, 24 h
Staphylococcus aureus [2] = test: Antimicrobial activity against linezolid-susceptible Staphylococcus aureus SA238 infected in HUVEC cells assessed as log reduction in bacterial count after 24 hrs; assay type: functional
Outline: (§1)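 S. aureus was internalized by adherent nonphagocytic cells: Calu-3, HUVEC, keratinocytes on collagen-coated wells, osteoblasts, or rat embryo fibroblasts. Inoculum was 5 × 10^7 to 1 × 10^8 bacteria/ml with 2 h phagocytosis (HUVEC: 2 × 10^6/ml, 1 h). Cells were then exposed to graded drug concentrations for 24 h. CFU change versus the original inoculum was fitted sigmoidally for Emax and Cs.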

Staphylococcus aureus [3] = test: Bacteriostatic activity against linezolid-resistant Staphylococcus aureus SA238L infected in HUVEC cells after 24 hrs; assay type: functional
Outline: (§2)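 HUVEC were grown in endothelial growth medium on gelatin-treated flasks. They were infected with 2 × 10^6 bacteria/ml for 1 h phagocytosis, then exposed 24 h to graded antibiotic concentrations. CFU change from the initial inoculum was fitted to a sigmoidal curve to obtain the static concentration (Cs).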

[4] = Ratio of drug level for cellular to extracellular region of Staphylococcus aureus infected rat fibroblast at 4 mg/liter after 2 hrs; assay type: ADME, cell-based
Outline: (§3)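 Cells were exposed to [14C]radezolid for 2 or 24 h. Cell-associated drug in lysates was measured by liquid scintillation counting (detection limit 0.003 mg/liter; linear 0.01–0.78 mg/liter). Content was normalised to cell protein (Lowry). It was converted to apparent cellular concentration at 5 μl per mg protein and expressed relative to the extracellular concentration.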

Staphylococcus aureus [5] = test: Bacteriostatic activity against linezolid-susceptible Staphylococcus aureus SA040 infected in THP1 cells after 24 hrs; assay type: functional, THP-1
Outline: (§4)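 Human THP-1 myelomonocytic (macrophage-like) cells infected with S. aureus, then exposed 24 h to a range of antibiotic concentrations. CFU change was measured against the initial inoculum. A sigmoidal dose-response curve was fitted to give Emin, Emax and EC50, and the apparent static concentration (Cs) was taken from the fit.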

Staphylococcus aureus [6] = test: Antimicrobial activity against linezolid-susceptible Staphylococcus aureus SA238 infected in THP-1 cells at pH 5.5 after 24 hrs; assay type: functional, organism-based; settings: SA238, THP-1, 24 h
Staphylococcus aureus [7] = test: Antimicrobial activity against linezolid-susceptible Staphylococcus aureus SA238 infected in THP1 cells at pH 7.4 after 24 hrs; assay type: functional, organism-based; settings: SA238, THP-1, 24 h
Staphylococcus aureus [8] = test: Antimicrobial activity against linezolid-susceptible Staphylococcus aureus SA238 infected in Calu-3 cells assessed as log reduction in bacterial count after 24 hrs; assay type: functional; outline: as §1
Staphylococcus aureus [9] = test: Antimicrobial activity against linezolid-resistant Staphylococcus aureus SA238L infected in human epidermal keratinocytes cells assessed as log reduction in bacterial count after 24 hrs; assay type: functional; outline: as §1
Staphylococcus aureus [10] = test: Antimicrobial activity against methicillin-resistant, vancomycin intermediate Staphylococcus aureus NRS18 after 24 hrs; assay type: functional; settings: NRS18, 24 h
Staphylococcus aureus [11] = test: Antimicrobial activity against Staphylococcus aureus ATCC 25923 infected in THP-1 cells assessed as log reduction in bacterial count at 1 mg/L after 5 hrs; assay type: functional
Outline: (§5)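 Time-course test with S. aureus ATCC 25923, either in Mueller-Hinton broth or after phagocytosis by THP-1 cells. Samples were taken over a 5 h incubation with drug at 1 mg/liter. Read-out was the change in CFU relative to the initial inoculum, reported as means.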

Staphylococcus aureus [12] = test: Antimicrobial activity against linezolid-resistant Staphylococcus aureus SA040L infected in THP1 cells assessed as log reduction in bacterial count after 24 hrs; assay type: functional, THP-1
Outline: (§6)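 Bacteria were phagocytosed by human THP-1 macrophage-like cells, then exposed to a range of drug concentrations for a fixed time: 24 h for S. aureus, S. epidermidis and L. monocytogenes, 48 h for L. pneumophila. Change in CFU versus the initial inoculum was fitted with a sigmoidal curve to give Emin, Emax (relative maximal efficacy), EC50 and static concentration (Cs).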

Staphylococcus aureus [13] = test: Bacteriostatic activity against linezolid-susceptible Staphylococcus aureus NRS384 infected in THP1 cells after 24 hrs; assay type: functional, THP-1; outline: as §4
Staphylococcus aureus [14] = test: Bacteriostatic activity against linezolid-susceptible Staphylococcus aureus SA238 infected in HUVEC cells after 24 hrs; assay type: functional; outline: as §2
Staphylococcus aureus [15] = test: Bacteriostatic activity against linezolid-susceptible Staphylococcus aureus SA238 infected in human osteoblasts cells after 24 hrs; assay type: functional
Outline: (§7)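 Adherent nonphagocytic cells were infected at 5 × 10^7 to 1 × 10^8 bacteria/ml with 2 h phagocytosis. Cells used: Calu-3 bronchial epithelium grown in uncoated flasks, neonatal foreskin keratinocytes on collagen-coated wells, primary human osteoblasts, and primary rat embryo fibroblasts. Antibiotic was then given over a concentration range for 24 h. Cs came from a sigmoidal fit of CFU change.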

Staphylococcus aureus [16] = test: Bacteriostatic activity against linezolid-susceptible Staphylococcus aureus SA238 infected in THP1 cells at pH 5.5 after 24 hrs; assay type: functional, THP-1
Staphylococcus aureus [17] = test: Bacteriostatic activity against linezolid-resistant Staphylococcus aureus SA238L infected in human osteoblasts cells after 24 hrs; assay type: functional; outline: as §7
Staphylococcus aureus [18] = test: Antimicrobial activity against hospital acquired methicillin-resistant, vancomycin resistant Staphylococcus aureus VRS1 after 24 hrs; assay type: functional; settings: VRS1, 24 h
Staphylococcus aureus [19] = test: Bacteriostatic activity against linezolid-resistant Staphylococcus aureus SA238L infected in THP1 cells after 24 hrs; assay type: functional, THP-1; outline: as §4
Staphylococcus aureus [20] = test: Antimicrobial activity against linezolid-susceptible Staphylococcus aureus ATCC 25923 infected in THP1 cells assessed as log reduction in bacterial count after 24 hrs; assay type: functional, THP-1; outline: as §6
[21] = Ratio of drug level for cellular to extracellular region of Staphylococcus aureus infected human keratinocyte at 4 mg/liter after 24 hrs; assay type: ADME, cell-based; outline: as §3
[22] = Ratio of drug level for cellular to extracellular region of Staphylococcus aureus infected rat fibroblast at 4 mg/liter after 24 hrs; assay type: ADME, cell-based; outline: as §3
Staphylococcus aureus [23] = test: Antimicrobial activity against hospital acquired methicillin-resistant Staphylococcus aureus ATCC 33591 after 24 hrs; assay type: functional; settings: ATCC 33591, 24 h
Staphylococcus aureus [24] = test: Antimicrobial activity against linezolid-susceptible Staphylococcus aureus SA238 infected in rat fibroblast cells assessed as log reduction in bacterial count after 24 hrs; assay type: functional; outline: as §1
Staphylococcus aureus [25] = test: Antimicrobial activity against linezolid-susceptible Staphylococcus aureus SA238 infected in human osteoblasts cells assessed as log reduction in bacterial count after 24 hrs; assay type: functional; outline: as §1
Staphylococcus aureus [26] = test: Antimicrobial activity against Linezolid resistant hospital acquired methicillin-resistant Staphylococcus aureus SA238L after 24 hrs; assay type: functional
Listeria monocytogenes [27] = test: Bacteriostatic activity against Listeria monocytogenes EGD infected in THP1 cells after 24 hrs; assay type: functional, THP-1; outline: as §6
HUVEC = test: Ratio of drug level for cellular to extracellular region of Staphylococcus aureus infected HUVEC cells at 4 mg/liter after 2 hrs; assay type: ADME, cell-based; settings: human; outline: as §3
Staphylococcus aureus [28] = test: Antimicrobial activity against linezolid-susceptible Staphylococcus aureus SA238 infected in human epidermal keratinocytes cells assessed as log reduction in bacterial count after 24 hrs; assay type: functional; outline: as §1
Listeria monocytogenes [29] = test: Antimicrobial activity against Listeria monocytogenes EGD after 24 hrs; assay type: functional
Staphylococcus aureus [30] = test: Bacteriostatic activity against linezolid-susceptible Staphylococcus aureus SA238 after 24 hrs; assay type: functional
Outline: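 Extracellular concentration-response in Mueller-Hinton broth over 24 h. Change in CFU was fitted to a sigmoidal function, and the apparent static concentration (Cs) was derived from the fit.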

Staphylococcus aureus [31] = test: Antimicrobial activity against Staphylococcus aureus ATCC 25923 assessed as log reduction in bacterial count at 1 mg/L after 5 hrs; assay type: functional; outline: as §5
[32] = Ratio of drug level for cellular to extracellular region of Staphylococcus aureus infected human keratinocyte at 4 mg/liter after 2 hrs; assay type: ADME, cell-based; outline: as §3
Staphylococcus aureus [33] = test: Antimicrobial activity against linezolid resistant methicillin-susceptible Staphylococcus aureus SA040L after 24 hrs; assay type: functional

For `CC(=O)NC[C@H]1CN(c2ccc(-c3ccc(CNCc4cnn[nH]4)cc3)c(F)c2)C(=O)O1` [RADEZOLID], the EC50 (Staphylococcus aureus [1]) was 0.16 µg/mL (≈ 0.365 µM), the log10cfu (Staphylococcus aureus [2]) was 0.6 and the Activity (Staphylococcus aureus [3]) was 0.6 mg/L. For the same compound, the Ratio [4] was 14.4, the Activity (Staphylococcus aureus [5]) was 0.21 mg/L and the EC50 (Staphylococcus aureus [6]) was 0.02 µg/mL (≈ 0.0456 µM). The EC50 (Staphylococcus aureus [7]) was 0.31 µg/mL (≈ 0.707 µM), the log10cfu (Staphylococcus aureus [8]) was 0.6 and the log10cfu (Staphylococcus aureus [9]) was 0.6. It also gave an MIC (Staphylococcus aureus [10]) of 0.25 µg/mL (≈ 0.57 µM), a log10cfu (Staphylococcus aureus [11]) of 0.5 and a log10cfu (Staphylococcus aureus [12]) of -0.66. For the same compound, the Activity (Staphylococcus aureus [13]) was 0.32 mg/L, the Activity (Staphylococcus aureus [14]) was 0.6 mg/L and the Activity (Staphylococcus aureus [15]) was 0.6 mg/L. It also gave an Activity (Staphylococcus aureus [16]) of 0.06 mg/L, an Activity (Staphylococcus aureus [17]) of 0.6 mg/L and an MIC (Staphylococcus aureus [18]) of 0.5 µg/mL (≈ 1.14 µM). The Activity (Staphylococcus aureus [19]) was 0.97 mg/L, the log10cfu (Staphylococcus aureus [20]) was -0.57 and the Ratio [21] was 16.1. The Ratio [22] was 10.9, the MIC (Staphylococcus aureus [23]) was 0.5 µg/mL (≈ 1.14 µM) and the log10cfu (Staphylococcus aureus [24]) was 0.6. For the same compound, the log10cfu (Staphylococcus aureus [25]) was 0.6, the MIC (Staphylococcus aureus [26]) was 2 µg/mL (≈ 4.56 µM) and the Activity (Listeria monocytogenes [27]) was 0.43 mg/L. It also gave a Ratio (HUVEC) of 9.5, a log10cfu (Staphylococcus aureus [28]) of 0.6 and an MIC (Listeria monocytogenes [29]) of 0.03 µg/mL (≈ 0.0684 µM). For the same compound, the Activity (Staphylococcus aureus [30]) was 0.52 mg/L, the log10cfu (Staphylococcus aureus [31]) was 2 and the Ratio [32] was 12.6. For the same compound, the MIC (Staphylococcus aureus [33]) was 2 µg/mL (≈ 4.56 µM).
